Experimental data as given in ChEMBL document CHEMBL1134451, “Synthesis, cytotoxicity, and antitumor activity of copper(II) and iron(II) complexes of (4)N-azabicyclo[3.2.2]nonane thiosemicarbazones derived from acyl diazines” (J Med Chem, 2001).

Columns and labels:
[1] = Ratio of IC50 values was calculated by IC50 cytidine incorporation/IC50 cell proliferation; type: functional
In short: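 Ratio of the [14C]cytidine-incorporation IC50 to the cell-proliferation IC50, both measured in Burkitt's lymphoma cells.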

lymphoma [2] = assay: (§1) Percentage of cells in G2-M cell cycle phase of lymphoma cells after 24 hr treatment; type: functional; conditions: Homo sapiens
[3] = Mean IC50 value of the compound; type: functional
In short: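 Geometric mean of clonogenic soft-agar IC50 values across the tumor xenografts tested: 10 raised to the mean of log IC50 over all xenografts.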

lymphoma [4] = assay: (§2) Percentage of cells in S cell cycle phase of lymphoma cells after 24 hr treatment; type: functional; conditions: Homo sapiens
lymphoma [5] = assay: (§3) Percentage of cells in G2-M cell cycle phase of lymphoma cells after 48 hr treatment; type: functional; conditions: Homo sapiens
lymphoma [6] = assay: (§4) Percentage of cells in G1 cell cycle phase of lymphoma cells after 48 hr treatment; type: functional; conditions: Homo sapiens
lymphoma [7] = assay: (§5) Percentage of cells in S cell cycle phase of lymphoma cells after 48 hr treatment; type: functional; conditions: Homo sapiens
lymphoma [8] = assay: (§6) Percentage of cells in G1 cell cycle phase of lymphoma cells after 24 hr treatment; type: functional; conditions: Homo sapiens
HT-29 [9] = assay: Cytotoxic activity against colon adenocarcinoma (HT-29) cell line; type: functional, cell-based, Homo sapiens
In short: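 HT-29 colon adenocarcinoma cells in McCoy's 5A with 10% FCS, glutamine and penicillin/streptomycin, about 10 000 cells/well. After a 4 h preincubation, cells were exposed to compound (DMSO up to 0.5% final) for 72 h at 37 °C, 5% CO2. Readout was SRB assay. IC50 from dose-response curves; mean of at least three independent experiments run in duplicate.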

CCRF-CEM = assay: Cytotoxic activity against human acute lymphoblastic leukemia (CCRF-CEM) cell line; type: functional, cell-based
[10] = Inhibition of cell proliferation in Burkitt's lymphoma cells; type: functional, cell-based, Homo sapiens
[11] = as §1; type: functional, Homo sapiens
[12] = Inhibition of [14C]-cytidine incorporation into DNA in Burkitt''s lymphoma cells; type: functional, cell-based, Homo sapiens
In short: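 Intact exponentially growing Burkitt's lymphoma cells, (1-2)×10^6/mL, incubated with compound at 37 °C for 90 min, then 0.7 μCi [14C]cytidine added. Cells TCA-precipitated and RNase-treated in Tris-HCl pH 8 for 2 h at 37 °C, then reprecipitated with TCA. Pellet dissolved in NaOH and counted by scintillation. IC50 is the mean of two experiments run in duplicate.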

[13] = as §2; type: functional, Homo sapiens
[14] = as §3; type: functional, Homo sapiens
[15] = as §4; type: functional, Homo sapiens
[16] = as §5; type: functional, Homo sapiens
[17] = as §6; type: functional, Homo sapiens
MEXF276L = assay: Inhibition of cell proliferation of human melanoma MEXF276L tumor xenograft in colony forming assay; type: functional, cell-based
HT-29 [18] = assay: Inhibition of cell proliferation of human colon HT-29X tumor xenograft in colony forming assay; type: functional, cell-based
LXFL 529 = assay: Inhibition of cell proliferation of human lung large cell LXFL529 tumor xenograft in colony forming assay; type: functional, cell-based
MEXF989 = assay: Inhibition of cell proliferation of human melanoma MEXF989 tumor xenograft in colony forming assay; type: functional, cell-based
PAXF736 = assay: Inhibition of cell proliferation of human pancreas PAXF736 tumor xenograft in colony forming assay; type: functional, cell-based
CXF280 = assay: Inhibition of cell proliferation of human colon CXF280 tumor xenograft in colony forming assay; type: functional, cell-based
LXFS538 = assay: Inhibition of cell proliferation of human lung small cell LXFS538 tumor xenograft in colony forming assay; type: functional, cell-based
PAXF546 = assay: Inhibition of cell proliferation of human pancreas PAXF546 tumor xenograft in colony forming assay; type: functional, cell-based
MX1 = assay: Inhibition of cell proliferation of human breast MXI tumor xenograft in colony forming assay; type: functional, cell-based
MCF7 = assay: Inhibition of cell proliferation of human breast MCF7X tumor xenograft in colony forming assay; type: functional, cell-based
CXF1103 = assay: Inhibition of cell proliferation of human colon CXF1103 tumor xenograft in colony forming assay; type: functional, cell-based
OVXF1353 cell line = assay: Inhibition of cell proliferation of human ovary OVXF1353 tumor xenograft in colony forming assay; type: functional, cell-based, Female gonad
OVXF1023 cell line = assay: Inhibition of cell proliferation of human ovary OVXF1023 tumor xenograft in colony forming assay; type: functional, cell-based, Female gonad
RXF 423 = assay: Inhibition of cell proliferation of human renal RXF423 tumor xenograft in colony forming assay; type: functional, cell-based
CXF158 = assay: Inhibition of cell proliferation of human colon CXF158 tumor xenograft in colony forming assay; type: functional, cell-based

N-[(1E)-1-(3-methylpyrazin-2-yl)ethylidene]-3-azabicyclo[3.2.2]nonane-3-carbohydrazonothioic acid.chloro Cu(II)complex [listing 1 of 2 here]
IC50 ratio [1]: 30
Activity (lymphoma [2]): 17%
Mean IC50 [3]: 0.37 nM
Activity (lymphoma [4]): 22.8%
Activity (lymphoma [5]): 9.81%
Activity (lymphoma [6]): 49.3%
Activity (lymphoma [7]): 29.8%
Activity (lymphoma [8]): 51.9%

C/C(=N\N=C(/S)N1CC2CCC(CC2)C1)c1ccncn1
IC50 (HT-29 [9]; Homo sapiens, HT-29): 50 nM
IC50 (CCRF-CEM; Homo sapiens, CCRF-CEM): 20 nM

N-[(1E)-1-(6-methylpyrimidin-4-yl)ethylidene]-3-azabicyclo[3.2.2]nonane-3-carbohydrazonothioic acid.chloro Cu(II)complex [listing 1 of 2 here]
IC50 ratio [1]: 11.7
Activity (lymphoma [2]): 13.6%
Mean IC50 [3]: 1 nM
Activity (lymphoma [4]): 21.7%
Activity (lymphoma [5]): 11.4%
Activity (lymphoma [6]): 59.2%
Activity (lymphoma [7]): 21.5%
Activity (lymphoma [8]): 64.5%

NC(=O)NO [HYDROXYUREA]
IC50 ratio [1]: 0.26
IC50 ([10]; Homo sapiens): 140000 nM
Activity [11]: 11.9%
IC50 [12]: 37200 nM
Activity [13]: 38.22%
Activity [14]: 19.52%
Activity [15]: 21.27%
Activity [16]: 45.1%
Activity [17]: 48.2%

N-[(1E)-1-pyrimidin-4-ylethylidene]-3-azabicyclo[3.2.2]nonane-3-carbohydrazonothioic acid.chloro Cu(II)complex
IC50 (HT-29 [9]; ht-29): < 10 nM
IC50 (CCRF-CEM; ccrf-cem): < 10 nM

N-[(1E)-1-(3-methylpyrazin-2-yl)ethylidene]-3-azabicyclo[3.2.2]nonane-3-carbohydrazonothioic acid.chloro Cu(II)complex [listing 2 of 2 here]
IC50 (MEXF276L): 36 nM
IC50 (HT-29 [18]): 0.85 nM
IC50 [10]: 6 nM
IC50 (LXFL 529): < 0.1 nM
IC50 (MEXF989): 3 nM
IC50 (PAXF736): < 0.1 nM
IC50 (CXF280): < 0.1 nM
IC50 (LXFS538): 0.22 nM
IC50 (PAXF546): 0.56 nM
IC50 (MX1): 5 nM
IC50 (MCF7): 0.21 nM
IC50 [12]: 180 nM
IC50 (CXF1103): < 0.1 nM
IC50 (CCRF-CEM; ccrf-cem): 6 nM

N-[(1E)-1-(5-methylpyrazin-2-yl)ethylidene]-3-azabicyclo[3.2.2]nonane-3-carbohydrazonothioic acid.chloro Cu(II)complex [listing 1 of 2 here]
IC50 (MEXF276L): 14 nM
IC50 (HT-29 [18]): 1 nM
IC50 [10]: 6 nM
IC50 (LXFL 529): < 0.1 nM
IC50 (MEXF989): 0.7 nM
IC50 (PAXF736): < 10 nM
IC50 (OVXF1353 cell line): 24 nM
IC50 (CXF280): < 0.1 nM
IC50 (PAXF546): 0.2 nM
IC50 (MX1): 4 nM
IC50 (MCF7): < 0.1 nM
IC50 [12]: 2970 nM
IC50 (OVXF1023 cell line): 10 nM
IC50 (CXF1103): < 0.1 nM
IC50 (HT-29 [9]; ht-29): 4 nM
IC50 (RXF 423): 4 nM
IC50 (CXF158): 0.13 nM
IC50 (CCRF-CEM; ccrf-cem): 5 nM

Copper(II) Complex
IC50 (HT-29 [9]; ht-29): 1510 nM
IC50 (CCRF-CEM; ccrf-cem): 300 nM

C/C(=N\N=C(/S)N1CC2CCC(CC2)C1)c1cnccn1
IC50 (HT-29 [9]; Homo sapiens, HT-29): 11 nM
IC50 (CCRF-CEM; Homo sapiens, CCRF-CEM): 11 nM

N-[(1E)-1-pyrazin-2-ylethylidene]-3-azabicyclo[3.2.2]nonane-3-carbohydrazonothioic acid.chloro Cu(II)complex
IC50 (HT-29 [9]; ht-29): < 10 nM
IC50 (CCRF-CEM; ccrf-cem): < 10 nM

N-[(1E)-1-(5-methylpyrazin-2-yl)ethylidene]-3-azabicyclo[3.2.2]nonane-3-carbohydrazonothioic acid.chloro Cu(II)complex [listing 2 of 2 here]
IC50 ratio [1]: 495
Activity (lymphoma [2]): 19.9%
Mean IC50 [3]: 0.37 nM
Activity (lymphoma [4]): 25.9%
Activity (lymphoma [5]): 17.7%
Activity (lymphoma [6]): 52.7%
Activity (lymphoma [7]): 29.4%
Activity (lymphoma [8]): 53.1%

N-[(1E)-1-(6-methylpyrimidin-4-yl)ethylidene]-3-azabicyclo[3.2.2]nonane-3-carbohydrazonothioic acid.chloro Cu(II)complex [listing 2 of 2 here]
IC50 (HT-29 [18]): 5 nM
IC50 (LXFL 529): < 0.1 nM
IC50 (MEXF989): 0.84 nM
IC50 (PAXF736): 15 nM
IC50 (OVXF1353 cell line): 19 nM
IC50 (CXF280): 0.2 nM
IC50 (PAXF546): 3 nM
IC50 (MX1): 14 nM
IC50 (MCF7): 0.2 nM
IC50 [12]: 210 nM
IC50 (OVXF1023 cell line): 15 nM
IC50 (CXF1103): 0.11 nM
IC50 (HT-29 [9]; ht-29): 4 nM
IC50 (RXF 423): 26 nM
IC50 (CXF158): 2 nM
IC50 (CCRF-CEM; ccrf-cem): 10 nM

N-[(1E)-1-(6-methylpyridazin-3-yl)ethylidene]-3-azabicyclo[3.2.2]nonane-3-carbohydrazonothioic acid.chloro Cu(II)complex
IC50 (HT-29 [9]; ht-29): 870 nM
IC50 (CCRF-CEM; ccrf-cem): 130 nM
